The results in this text go back to ChEMBL document CHEMBL1124770, “Synthesis and pharmacological evaluation of amino, azido, and nitrogen mustard analogues of 10-substituted cannabidiol and 11- or 12-substituted delta 8-tetrahydrocannabinol” (1990).

Assay type in all cases: functional
Assay [1] has as its system Mus musculus. Kind of assay: Evaluated for catalepsy activity in mice and percentage immobility was determined at a concentration of 0 mg/Kg. In a few lines: (§1)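 Mice, single tail-vein injection (0.1 mL/10 g) in ethanol/emulphor/saline (1:1:18). Catalepsy scored by ring test as % immobility, per previously reported methods. Vehicle and Δ9-THC positive-control groups run in each daily experiment. Mean ± SEM; ANOVA with Dunnett's t test versus control, p < 0.05 two-tailed.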

The subject of assay [2] is Mus musculus. Kind of assay: Evaluated for catalepsy activity in mice and percentage immobility was determined at a concentration of 50 mg/Kg. Summed up: as §1
The subject of assay [3] is Mus musculus. Kind of assay: Tail-flick latency was determined at a concentration of 0 mg/Kg. Summed up: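 Antinociception in mice by tail-flick latency (s), per previously reported methods, after tail-vein injection (0.1 mL/10 g) in ethanol/emulphor/saline (1:1:18). Vehicle and Δ9-THC controls run daily. Mean ± SEM; ANOVA with Dunnett's t test, p < 0.05 two-tailed.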
A general note: In hot-plate and tail-flick tests a longer latency is read as antinociception.

In assay [4] the test system is Mus musculus. Kind of assay: Tail-flick latency was determined at a concentration of 0 ug/Kg administered intraventricularly. Summed up:
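Tail-flick latency (s) in mice after intraventricular injection (5 μL) of ethanol/emulphor/saline (1:1:18) vehicle, measured by previously reported methods. Mean ± SEM; ANOVA with Dunnett's t test, p < 0.05 two-tailed.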

For assay [5], the system named is Mus musculus. Kind of assay: Tail-flick latency was determined at a concentration of 150 ug/Kg administered intraventricularly. In a few lines: (§2)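 Mice, injected intraventricularly in 5 μL of ethanol/emulphor/saline (1:1:18) vehicle. Doses given as μg amounts. Antinociception read as tail-flick latency (s), alongside vehicle control. Values reported as mean ± SEM. ANOVA with Dunnett's t test versus control, significance at p < 0.05 (two-tailed).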

In assay [6] the test system is Mus musculus. Kind of assay: Evaluated for reduction in spontaneous locomotor activity in mice at a dose of 150 ug/Kg administered intraventricularly. Summed up:
(§3)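 Mice given intraventricular injection of 5 μL in ethanol/emulphor/saline (1:1:18). Spontaneous locomotor activity recorded as counts/10 min by previously reported methods, alongside vehicle and Δ9-THC controls. Mean ± SEM; ANOVA with Dunnett's t test, p < 0.05 two-tailed.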

Assay [7] concerns Mus musculus. Kind of assay: Evaluated for reduction in spontaneous locomotor activity in mice at a dose of 50 mg/Kg. Summed up: (§4)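 Tail-vein injection in mice (0.1 mL/10 g; ethanol/emulphor/saline 1:1:18). Spontaneous locomotor activity counted as counts/10 min, per previously reported methods. Daily vehicle and Δ9-THC positive controls. Mean ± SEM; ANOVA with Dunnett's t test, p < 0.05 two-tailed.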

In assay [8] the test system is Mus musculus. Kind of assay: Evaluated for reduction in spontaneous locomotor activity in mice, at a dose of 0 mg/Kg. In a few lines: as §4
Assay [9] deals with Mus musculus. Kind of assay: Evaluated for reduction in spontaneous locomotor activity in mice, at a dose of 0 ug/Kg administered intraventricularly. In a few lines:
as §3

Assay [10] concerns Mus musculus. Kind of assay: Tail-flick latency was determined at a concentration of 50 mg/Kg. Summed up: (§5)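 Mice, drug suspended in ethanol/emulphor/saline (1:1:18) and given by tail-vein injection (0.1 mL/10 g). Antinociception measured as tail-flick latency (s). Vehicle and Δ9-THC positive controls run in each daily experiment. Data given as mean ± SEM. ANOVA with Dunnett's t test against control, p < 0.05 (two-tailed).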

Assay [11] has as its system Mus musculus. Kind of assay: Evaluated for hypothermic activity in mice at a dose of 0 mg/Kg. In a few lines:
(§6)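 Mice dosed by tail-vein injection (0.1 mL/10 g) in ethanol/emulphor/saline (1:1:18). Body temperature change (°C) measured by previously reported methods. Vehicle and Δ9-THC positive controls run each day. Mean ± SEM; ANOVA with Dunnett's t test versus control, p < 0.05 two-tailed.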

For assay [12], the system named is Mus musculus. Kind of assay: Evaluated for hypothermic activity in mice at a dose of 0 ug/Kg administered intraventricularly. In a few lines:
(§7)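 Intraventricular injection in mice, 5 μL volume, in ethanol/emulphor/saline (1:1:18) vehicle. Change in body temperature (°C) recorded by previously reported methods, with vehicle and Δ9-THC controls. Mean ± SEM; ANOVA with Dunnett's t test versus control, p < 0.05 two-tailed.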

In assay [13] the test system is Mus musculus. Kind of assay: Evaluated for hypothermic activity in mice at a dose of 150 ug/Kg administered intraventricularly. Summed up:
as §7

Assay [14] has as its system Mus musculus. Kind of assay: Evaluated for hypothermic activity in mice at a dose of 50 mg/Kg. In a few lines: as §6
The subject of assay [15] is Mus musculus. Kind of assay: Evaluated for catalepsy activity in mice and percentage immobility was determined at a concentration of 0.3 mg/Kg. Summed up: as §1
For assay [16], the system named is Mus musculus. Kind of assay: Evaluated for catalepsy activity in mice and percentage immobility was determined at a concentration of 3 mg/Kg. Summed up: as §1
Assay [17] relates to Mus musculus. Kind of assay: Evaluated for catalepsy activity in mice and percentage immobility was determined at a concentration of 30 mg/Kg. Summed up: as §1
Assay [18] concerns Mus musculus. Kind of assay: Evaluated for catalepsy activity in mice and percentage immobility was determined at a concentration of 6 mg/Kg. In a few lines:
as §1

Assay [19] concerns Mus musculus. Kind of assay: Tail-flick latency was determined at a concentration of 0.3 mg/Kg. Summed up:
as §5

Assay [20] deals with Mus musculus. Kind of assay: Tail-flick latency was determined at a concentration of 100 ug/Kg administered intraventricularly.
Assay [21] relates to Mus musculus. Kind of assay: Tail-flick latency was determined at a concentration of 3 mg/Kg. In a few lines: as §5
The test system of assay [22] is Mus musculus. Kind of assay: Evaluated for reduction in spontaneous locomotor activity in mice, at a dose of 100 ug/Kg administered intraventricularly. Summed up:
as §3

In assay [23] the test system is Mus musculus. Kind of assay: Evaluated for reduction in spontaneous locomotor activity in mice, at a dose of 150 ug/Kg administered intraventricularly. In a few lines:
as §3

Assay [24] concerns Mus musculus. Kind of assay: Evaluated for reduction in spontaneous locomotor activity in mice, at a dose of 3 mg/Kg. Summed up: as §4
Assay [25] has as its system Mus musculus. Kind of assay: Evaluated for reduction in spontaneous locomotor activity in mice, at a dose of 30 mg/Kg. In a few lines: as §4
Assay [26] concerns Mus musculus. Kind of assay: Evaluated for reduction in spontaneous locomotor activity in mice, at a dose of 6 mg/Kg. Summed up:
as §4

For assay [27], the system named is Mus musculus. Kind of assay: Tail-flick latency was determined at a concentration of 30 mg/Kg. Summed up: as §5
Assay [28] has as its system Mus musculus. Kind of assay: Tail-flick latency was determined at a concentration of 50 ug/Kg administered intraventricularly. In a few lines:
as §2

Assay [29] concerns Mus musculus. Kind of assay: Tail-flick latency was determined at a concentration of 6 mg/Kg. Summed up: as §5
The subject of assay [30] is Mus musculus. Kind of assay: Evaluated for hypothermic activity in mice at a dose of 0.3 mg/Kg. Summed up:
as §6

The test system of assay [31] is Mus musculus. Kind of assay: Evaluated for hypothermic activity in mice at a dose of 100 ug/Kg administered intraventricularly. Summed up:
as §7

In assay [32] the test system is Mus musculus. Kind of assay: Evaluated for hypothermic activity in mice at a dose of 3 mg/Kg. Summed up:
as §6

Assay [33] has as its system Mus musculus. Kind of assay: Evaluated for hypothermic activity in mice at a dose of 50 ug/Kg administered intraventricularly. Summed up:
as §7

Assay [34] relates to Mus musculus. Kind of assay: Evaluated for hypothermic activity in mice at a dose of 6 mg/Kg. Summed up: as §6
Assay [35] concerns Mus musculus. Kind of assay: Evaluated for reduction in spontaneous locomotor activity in mice at a dose of 0.3 mg/Kg. Summed up: as §4
Assay [36] concerns Mus musculus. Kind of assay: Evaluated for reduction in spontaneous locomotor activity in mice, at a dose of 50 ug/Kg administered intraventricularly. Summed up:
as §3

Assay [37] has as its system Mus musculus. Kind of assay: Evaluated for hypothermic activity in mice at a dose of 30 mg/Kg. Summed up:
as §6

For assay [38], the system named is Mus musculus. Kind of assay: Evaluated for catalepsy activity in mice and percentage immobility was determined at a concentration of 100 mg/Kg. In a few lines: as §1
Assay [39] concerns Mus musculus. Kind of assay: Tail-flick latency was determined at a concentration of 100 mg/Kg. Summed up:
as §5

Assay [40] concerns Mus musculus. Kind of assay: Evaluated for reduction in spontaneous locomotor activity in mice at a dose of 100 mg/Kg. Summed up:
as §4

Assay [41] deals with Mus musculus. Kind of assay: Evaluated for hypothermic activity in mice at a dose of 100 mg/Kg. In a few lines: as §6

Each structure is given as a SMILES string.

For the molecule `CCCCCc1cc(O)c2c(c1)OC(C)(C)[C@@H]1CC=C(CN(CCCl)CCCl)CC21` (some centres undefined), the Immobility with Mus musculus [1] is 4%; in the assay with Mus musculus [2], below 24%. In addition, the Tail flick latency was 0.7 s in the assay on Mus musculus [3], 0.2 s with Mus musculus [4], 0 s with Mus musculus [5] and -0.6 s in the assay on Mus musculus [10]. Further, the Spont activity in the assay on Mus musculus [6] is 70 Counts 10min-1; with Mus musculus [7] it was below 27 Counts 10min-1; with Mus musculus [8] it was 56 Counts 10min-1; in the assay on Mus musculus [9], 87 Counts 10min-1. Moreover, the Temperature is -0.8 °C in the assay on Mus musculus [11], -1.5 °C in the assay with Mus musculus [12], -1.7 °C in the assay with Mus musculus [13] and below -3.8 °C in the assay with Mus musculus [14].
Regarding `CCCCCc1cc(O)c2c(c1)OC(C)(C)[C@@H]1CCC(C)=C[C@@H]21` [DRONABINOL], the Immobility is recorded as 8% in the assay with Mus musculus [1]; 9% with Mus musculus [15]; below 25% with Mus musculus [16]; below 57% in the assay with Mus musculus [17]; below 42% with Mus musculus [18]. For the same molecule, the Tail flick latency is reported as 0.6 s with Mus musculus [3]; -0.2 s with Mus musculus [4]; below 2 s in the assay on Mus musculus [19]; below 2.3 s in the assay on Mus musculus [20]; below 4 s in the assay on Mus musculus [5]; below 2.9 s in the assay on Mus musculus [21]. The values for the Tail flick latency in the assay on Mus musculus [27], with Mus musculus [28] and with Mus musculus [29] were below 5.1 s, below 1.6 s and below 4.9 s, respectively. Also, the Spont activity was 54 Counts 10min-1 in the assay on Mus musculus [8]; 103 Counts 10min-1 with Mus musculus [9]; below 41 Counts 10min-1 in the assay with Mus musculus [22]; below 33 Counts 10min-1 in the assay with Mus musculus [23]; below 30 Counts 10min-1 in the assay with Mus musculus [24]; below 7 Counts 10min-1 with Mus musculus [25]. Also, the Spont activity in the assay with Mus musculus [26] is recorded as below 23 Counts 10min-1; in the assay with Mus musculus [35] it was 70 Counts 10min-1; with Mus musculus [36], 46 Counts 10min-1. The Temperature is -1.1 °C with Mus musculus [11]; -2.2 °C with Mus musculus [12]; -1 °C in the assay on Mus musculus [30]; -3.6 °C with Mus musculus [31]; below -5.5 °C in the assay with Mus musculus [13]; below -2.4 °C in the assay on Mus musculus [32]. Besides, the Temperature is -2.3 °C in the assay with Mus musculus [33], below -2.9 °C with Mus musculus [34] and below -5.1 °C with Mus musculus [37].
Turning to `C=C(C)[C@@H]1CCC(C)=CC1c1c(O)cc(O)cc1CCCCC` (some centres undefined), the results for the Immobility with Mus musculus [1] and in the assay with Mus musculus [38] were 4% and below 30%, respectively. The Tail flick latency with Mus musculus [3] came to 0.2 s; in the assay with Mus musculus [39], 0.8 s. Also, the results for the Spont activity with Mus musculus [40] and with Mus musculus [8] were 57 Counts 10min-1 and 45 Counts 10min-1, respectively. Besides, the Temperature is -1.4 °C in the assay with Mus musculus [11] and -3.5 °C with Mus musculus [41].
